This is an account of results in ChEMBL document CHEMBL1122743, “Structure-activity relationship study of the inhibition of adrenal cortical 11 beta-hydroxylase by new metyrapone analogues” (J Med Chem, 1984).

This assay concerns the target T1, Cytochrome P450 11B1, mitochondrial (Bos taurus, UniProt P15150).
T1 sequence (P15150 whole entry): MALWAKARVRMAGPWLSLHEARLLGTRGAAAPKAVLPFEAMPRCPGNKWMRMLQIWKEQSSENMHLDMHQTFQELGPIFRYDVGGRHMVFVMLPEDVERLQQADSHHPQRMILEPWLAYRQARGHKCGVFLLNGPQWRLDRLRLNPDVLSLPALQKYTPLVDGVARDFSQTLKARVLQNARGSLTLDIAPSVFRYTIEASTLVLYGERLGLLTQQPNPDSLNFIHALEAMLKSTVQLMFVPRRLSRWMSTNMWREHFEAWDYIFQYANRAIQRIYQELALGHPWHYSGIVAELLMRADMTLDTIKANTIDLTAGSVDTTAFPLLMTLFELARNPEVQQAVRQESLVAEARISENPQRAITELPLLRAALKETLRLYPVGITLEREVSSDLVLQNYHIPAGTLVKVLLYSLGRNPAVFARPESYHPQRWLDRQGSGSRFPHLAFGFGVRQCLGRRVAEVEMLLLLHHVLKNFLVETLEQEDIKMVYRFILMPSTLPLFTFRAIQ
Nature of the assay: Evaluated for inhibition of bovine adrenal cortical mitochondrial 11 beta-hydroxylase. The format is functional. The method, boiled down: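 Crude lyophilized, defatted adrenal cortical mitochondria (300 µg) plus 15.0 µM purified adrenodoxin, in 0.50 mL of 50 mM potassium phosphate pH 7.40. Additions: 200 µM DOC with [3H]DOC tracer, 16 mM MgCl2, 4.6% propylene glycol, inhibitor (final 1% ethanol). Preincubated 5 min at 37 °C, then started with 1.5 mM NADPH. Products extracted into CH2Cl2, separated by TLC, counted by scintillation. Percent inhibition versus 1% ethanol controls; duplicates.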
The IC50 is the midpoint of a concentration-inhibition curve. Read a high IC50 as lower potency. As to `CC(C)(C(=NO)c1cccnc1)c1cccnc1`, the IC50 came to 4.78 µM.

`CC(C)(c1cccnc1)C(O)c1ccccc1` (stereo not given) returned a concentration for half-maximal inhibition (IC50) of 1.53 µM.

With `CC(C)(c1cccnc1)C(N)c1cccnc1` (stereo not given), the IC50 was over 1000 µM.

As for `CC(C)(c1cccnc1)C(I)c1cccnc1` (stereo not given), the IC50 is 5.36 µM.

With `CC(C)(C(=O)c1ccccc1)c1cccnc1`, it took 3.3 µM to reach half-maximal inhibition (IC50).

For the compound `CC(C)(c1cccnc1)C(Cl)c1cccnc1` (stereo not given), half-maximal inhibition (IC50) was put at 7.25 µM.

`CC(C)(c1cccnc1)C(O)c1cccnc1` (stereo not given) [METYRAPOL] showed an IC50 of 7.05 µM.

`CC(C)(Cc1ccccc1)c1cccnc1` came in with a half-inhibitory concentration (IC50) of 0.66 µM.

`CC(C)(Cc1cccnc1)c1cccnc1` registered an IC50 of 2.64 µM.

With `CC(C)(c1cccnc1)C(Cl)c1ccccc1` (stereo not given), the 50% inhibitory concentration (IC50) amounted to 1.63 µM.

`CC(=O)NC(c1cccnc1)C(C)(C)c1cccnc1` (stereo not given) showed an IC50 of 87.5 µM.

The compound `O=C(Cc1cccnc1)c1ccccc1` registered an IC50 of 158 µM.

In the case of `CC(C)(C(=O)c1cccnc1)c1cccnc1` [METYRAPONE], the IC50 came out at 7.83 µM.

As to `COC(c1cccnc1)C(C)(C)c1cccnc1` (stereo not given), the 50% inhibitory concentration (IC50) stood at 7.3 µM.

In the case of `CC(C(=O)c1ccccc1)c1cccnc1` (stereo not given), the half-inhibitory concentration (IC50) was found to be 7.72 µM.
